# hERG rescue = hERG rescue from dofetilide block, primary screen, cell-based, CHO-hERG, FluxOR thallium flux, dofetilide IC70. dofetilide IC70 present. activation (rescue from dofetilide block), less the hit threshold, % at 10 µM. actives 0.51% (n = 310,000). AID 1511, 2009;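 active = activation above the mean of controls blocked by dofetilide plus 5 SD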;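 also: thallium influx through hERG after potassium depolarization seen as dye fluorescence rise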
# KCNQ1 block = inhibitors of human KCNQ1 channel, primary screen, cell-based, thallium flux, high-throughput. Potassium voltage-gated channel subfamily KQT member 1 (Homo sapiens), P51787. CHO-K1 KCNQ1, FluxOR thallium flux fluorescence; hits give high values. B-score at 10 µM. actives 1.3% (n = 310,000). AID 2642, 2010;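 active = compounds whose thallium flux B-score, printed positive for inhibition, exceeds three library SD while starting fluorescence stays within three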;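 also: channel opened by potassium depolarization with thallium stimulus after 20 min compound exposure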
# Kir21 inh = inhibitors of mouse Kir2.1 inward-rectifier potassium channel. HEK293-Kir2.1, FluxOR thallium flux fluorescence; hits give low values. Inward rectifier potassium channel 2 (Mus musculus), P35561. B-score at 10 µM. actives 0.85% (n = 310,000);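 active = fluorescence ratio B-score at or below minus 3 SD of library scores, with starting-brightness B-score within 2 SD, cut at about -4.2 in these data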;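 also: channel flux triggered by added potassium and thallium sulfate stimulus; B-score of peak minus minimum fluorescence over baseline after thallium stimulus; more negative B-score means stronger Kir2.1 block with less thallium influx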
# KCNK9 block = KCNK9 potassium channel inhibitors, primary screen, HEK293 cells, thallium flux. B-score at 10 µM. FluxOR thallium flux fluorescence; hits give low values. actives 1.2% (n = 310,000). AID 488922, 2010;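 active = ratio B-score over 3 SD below the library mean, with starting fluorescence within 5 SD of its mean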;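 also: negative B-score means less thallium flux so channel inhibition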
# KCNK3 block = human KCNK3 channel inhibitors, primary screen, CHO cells, FluxOR thallium flux, B-score; FluxOR fluorescence; hits give low values; B-score at 10 µM; actives 0.84% (n = 340,000); AID 602410, 2012;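 active = B-score under library mean minus 4 SD, starting fluorescence ratio at most library mean plus 5 SD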;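 also: more negative B-score means stronger inhibition of thallium flux through KCNK3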
# KCNQ1 act = potentiators or activators of KCNQ1 channel, primary screen, cell-based, thallium flux, high-throughput; actives 0.35% (n = 310,000); CHO-K1 KCNQ1, thallium flux FluxOR fluorescence; hits give high values; B-score at 10 µM;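 active = fluorescence ratio B-score, a plate-corrected score, at least three library SD, with initial intensity B-score within 5 SD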
#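 Assay system: CHO-K1 cells stably expressing KCNQ1; Medium: assay buffer with matched DMSO; Also added: K+/Tl+ depolarizing stimulus; Dosing: single dose; Timing: dye 90 min, compound 20 min, room temperature; Measured by: kinetic FluxOR thallium fluorescence, 10-s 1-Hz baseline, 110-s post-stimulus read; Read-out: peak-minus-minimum fluorescence over initial fluorescence, negative-control normalized, B-scored.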
# Hits are given with their value; . = inactive; / = no result given. This is a sample that favours compounds with a hit; in the whole collection about 3.7% have one here.
SMILES,hERG rescue,KCNQ1 block,Kir21 inh,KCNK9 block,KCNK3 block,KCNQ1 act
CC(=O)Nc1ccc2c(CSc3nnc(N)s3)cc(=O)oc2c1,.,.,.,.,.,.
CC(c1cccs1)N(Cc1ccco1)C(=S)Nc1ccc(F)c(Cl)c1 (stereo unspecified),.,10,.,.,.,.
C[C@@H]1COC(=O)[C@@H](Cc2ccc(F)cc2)C/C=C\C[C@H](CC(=O)N(CCO)Cc2ccccc2)C(=O)N1,/,/,/,/,.,/
CC(C)CC(=O)NC(=S)Nc1nc(-c2cccc3ccccc23)cs1,.,.,.,.,.,34
Nc1ccc(C(=O)N2CCN(S(=O)(=O)/C=C/c3ccccc3)CC2)cc1[N+](=O)[O-],.,.,.,.,.,.
CCC1CCCCN1C(=S)NC(=O)c1cccs1 (stereo unspecified),5.3,.,.,.,.,8
CCOc1ccc(CCNC(=O)COC(=O)/C=C/c2ccccc2OC)cc1OCC,.,.,.,.,.,.
CCOC(=O)c1c(NC(=O)CSc2nnc3ccccn23)sc2c1CCC2,.,.,.,.,.,.
COc1cc(-c2nc(C(=O)NC3CCCCC3)cc3c2[nH]c2ccccc23)cc(OC)c1OC,.,.,.,.,.,.
N=c1n(N)c2ccccc2n1CC(=O)c1ccc(Br)cc1,.,.,-5.5,.,.,.
Cc1sc(NC(=O)CN2CCN(c3ccccn3)CC2)c(C#N)c1C,.,.,-4.45,.,.,.
COc1cc(C2(c3ccc(O)c(OC)c3)C(=O)Nc3c(C)cc(Br)cc32)ccc1O,.,.,.,.,.,9
CN1CCN(C2=Cc3ccccc3Sc3cc(F)c(Cl)cc32)CC1,.,.,.,.,.,.
CC(=O)/C(=N/Nc1ccc([N+](=O)[O-])cc1)N1CCCc2ccccc21,.,.,.,.,.,.
CCSc1nnc(-c2ccc(C)cc2)c2ccccc12,.,.,.,-7,.,.
Cc1cc(=O)n2c3ccccc3n(C)c2n1,.,.,.,.,.,.
O=[N+]([O-])c1ccc(S(=O)(=O)N2CCSC2c2ccco2)cc1 (stereo unspecified),.,.,-4.6,.,.,.
COc1ccc(CC(=O)Nc2ccccc2N2CCCC2)cc1OC,.,.,-4.5,.,.,.
c1ccc2c(N3CCCCCC3)nc(-c3ccncc3)nc2c1,.,.,.,-6.6,.,.
O=C(NCCOc1ccc(Cl)cc1)C1CC(=O)N(c2ccc3c(c2)OCCO3)C1 (stereo unspecified),/,/,/,/,.,/
CCOC(=O)c1c(NC(=O)CSc2nnnn2-c2ccc3c(c2)OCO3)sc(C)c1C,.,.,.,.,.,.
CCC(=NN=C(CC)c1ccccc1O)c1ccccc1O,/,/,/,/,-9.9,/
COC(=O)c1ccc(/C=C/c2ccc3cccc(OC)c3n2)cc1,44,.,.,.,.,.
NS(=O)(=O)c1cccc(NC(=O)c2cccs2)c1,.,.,.,.,.,.
OC(COc1ccc(Br)cc1)CN1CCN(c2ccccc2)CC1 (stereo unspecified),.,.,.,.,.,.
SMILES,hERG rescue,KCNQ1 block,Kir21 inh,KCNK9 block,KCNK3 block,KCNQ1 act
COc1ccc(CC(=O)NCCCCc2ccccc2)cc1OC,.,.,.,.,.,.
CN1CCCC1CCNc1ccc2sc3ccccc3c(=O)c2c1 (stereo unspecified),.,.,.,-7.5,.,.
CCN1CCN(CCCNC(=O)c2ccc(CS(=O)c3ccc(Br)cc3)o2)CC1 (stereo unspecified),.,.,.,.,.,.
O=C(NC(=S)N(CCc1ccccc1)CCc1ccccc1)c1ccco1,37,.,.,.,.,47
Cc1ccnc(NC(=O)CN2C(=O)NC(C)(c3ccc4ccccc4c3)C2=O)c1 (stereo unspecified),/,/,/,/,.,/
Cc1ccc(S(=O)(=O)O/N=C2\CCCc3ccccc32)cc1,.,.,.,.,.,.
O=C(NCCc1ccc(F)cc1)c1cc2ccccc2oc1=O,.,.,.,.,.,.
